# Assay results as given in ChEMBL document CHEMBL1124191, “Design of rat renin inhibitory peptides” (J Med Chem, 1988).
# *1 amine or outer side, *2 acyl side, *3 side chain or, on linkers, in order; H or OH if unused. Where a SMILES comes first, the peptide text is derived from it. [ ]: non-standard residue; d: D form. Ahppa(3S,4S) = O=C(C[C@H](O)[C@H](Cc1ccccc1)N[*:1])[*:2]; ACHPA = O=C(C[C@H](O)[C@H](CC1CCCCC1)N[*:1])[*:2]; 1Nal = N[C@@H](Cc1cccc2ccccc12)C(=O)O; Sta = CC(C)C[C@H](N)[C@@H](O)CC(=O)O; Cha = N[C@@H](CC1CCCCC1)C(=O)O; Chg = N[C@H](C(=O)O)C1CCCCC1; Tle = CC(C)(C)[C@H](N)C(=O)O
# Molecular target: T1, Renin (Rattus norvegicus, UniProt P08424)
# T1 sequence (P08424 whole entry): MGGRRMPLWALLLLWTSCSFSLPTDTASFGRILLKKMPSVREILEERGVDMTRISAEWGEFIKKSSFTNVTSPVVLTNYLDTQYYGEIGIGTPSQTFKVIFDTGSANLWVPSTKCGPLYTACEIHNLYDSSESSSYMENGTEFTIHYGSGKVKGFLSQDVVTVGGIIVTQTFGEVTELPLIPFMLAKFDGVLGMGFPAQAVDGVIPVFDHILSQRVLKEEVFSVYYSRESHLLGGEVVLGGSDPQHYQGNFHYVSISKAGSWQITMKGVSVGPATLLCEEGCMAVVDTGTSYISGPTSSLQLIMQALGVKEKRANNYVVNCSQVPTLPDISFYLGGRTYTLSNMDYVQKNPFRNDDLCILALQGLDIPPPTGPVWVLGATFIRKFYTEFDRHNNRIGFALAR
# Experiment: Inhibitory activity against rat plasma renin in vitro.
# Format: cell-free
# Procedure, shortened: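 Pooled EDTA rat plasma with added PMSF 5 mM, 8-hydroxyquinoline 3 mM and extra EDTA 5 mM, at pH 7.4, mixed with serial 1:10 peptide dilutions (Tris/DMSO), split, and incubated 1 h at 37 and 0 °C.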
row,Compound,IC50
1,CC(=O)N[C@@H](Cc1cnc[nH]1)C(=O)N1CCC[C@H]1C(=O)N[C@@H](Cc1ccccc1)C(=O)N[C@@H](Cc1cnc[nH]1)C(=O)N[C@@H](CC(C)C)[C@@H](O)CC(=O)N[C@@H](CC(C)C)C(=O)N[C@@H](Cc1ccccc1)C(N)=O,0.21 µM
2,CC(=O)N[C@@H](Cc1c[nH]cn1)C(=O)N1CCC[C@H]1C(=O)N[C@H](CC(C)C)C(=O)N[C@@H](Cc1c[nH]cn1)C(=O)N[C@@H](CC(C)C)[C@@H](O)CC(=O)N[C@@H](CC(C)C)C(=O)N[C@@H](Cc1ccccc1)C(N)=O,~1000 µM
3,CC(=O)N[C@@H](Cc1c[nH]cn1)C(=O)N1CCC[C@H]1C(=O)N[C@@H](Cc1ccccc1)C(=O)N[C@H](C(=O)N[C@@H](CC(C)C)[C@@H](O)CC(=O)N[C@@H](CC(C)C)C(=O)N[C@@H](Cc1ccccc1)C(N)=O)C(C)C,0.03 µM
4,CC(=O)N[C@@H](Cc1cnc[nH]1)C(=O)N1CCC[C@H]1C(=O)N[C@@H](Cc1ccccc1)C(=O)N[C@@H](Cc1cnc[nH]1)C(=O)N[C@@H](CC1CCCCC1)[C@@H](O)CC(=O)N[C@@H](CC(C)C)C(=O)N[C@@H](Cc1ccccc1)C(N)=O,0.05 µM
5,CC(=O)N[C@@H](Cc1cnc[nH]1)C(=O)N1CCC[C@H]1C(=O)N[C@@H](Cc1ccccc1)C(=O)N[C@@H](CC(C)C)C(=O)N[C@@H](CC(C)C)[C@@H](O)CC(=O)N[C@@H](CC(C)C)C(=O)N[C@@H](Cc1ccccc1)C(N)=O,0.31 µM
6,CC(=O)N[C@@H](Cc1c[nH]cn1)C(=O)N1CCC[C@H]1C(=O)N[C@@H](Cc1ccccc1)C(=O)N[C@H](CC(C)C)C(=O)N[C@@H](CC(C)C)[C@@H](O)CC(=O)N[C@@H](CC(C)C)C(=O)N[C@@H](Cc1ccccc1)C(N)=O,~1000 µM
7,CC(=O)N[C@@H](Cc1cnc[nH]1)C(=O)N1CCC[C@H]1C(=O)N[C@@H](Cc1ccccc1)C(=O)N[C@H](C(=O)N[C@@H](CC1CCCCC1)[C@@H](O)CC(=O)N[C@@H](CC(C)C)C(=O)N[C@@H](Cc1ccccc1)C(N)=O)C(C)C,0.033 µM
8,CC(=O)N[C@@H](Cc1c[nH]cn1)C(=O)N1CCC[C@H]1C(=O)N[C@@H](CC(C)C)C(=O)N[C@@H](Cc1c[nH]cn1)C(=O)N[C@@H](CC(C)C)[C@@H](O)CC(=O)N[C@@H](CC(C)C)C(=O)N[C@@H](Cc1ccccc1)C(N)=O,9.1 µM
9,CC(=O)N[C@@H](Cc1c[nH]cn1)C(=O)N1CCC[C@@H]1C(=O)N[C@H](C)C(=O)N[C@@H](Cc1c[nH]cn1)C(=O)N[C@@H](CC(C)C)[C@@H](O)CC(=O)N[C@@H](CC(C)C)C(=O)N[C@@H](Cc1ccccc1)C(N)=O,~1000 µM
10,CC(=O)N[C@@H](Cc1c[nH]cn1)C(=O)N1CCC[C@@H]1C(=O)N[C@@H](Cc1ccccc1)C(=O)N[C@H](C)C(=O)N[C@@H](CC(C)C)[C@@H](O)CC(=O)N[C@@H](CC(C)C)C(=O)N[C@@H](Cc1ccccc1)C(N)=O,~1000 µM
11,CC(=O)N[C@@H](Cc1ccccc1)C(=O)N1CCC[C@H]1C(=O)N[C@@H](Cc1ccccc1)C(=O)N[C@H](C(=O)N[C@@H](CC(C)C)[C@@H](O)CC(=O)N[C@@H](CC(C)C)C(=O)N[C@@H](Cc1ccccc1)C(N)=O)C(C)C (Ac-FPFV[Sta]LF-NH2),0.042 µM
12,"CC(=O)N[C@@H](Cc1cnc[nH]1)C(=O)N1CCC[C@H]1C(=O)N[C@@H](Cc1ccccc1)C(=O)N[C@@H](Cc1cnc[nH]1)C(=O)N[C@@H](Cc1ccccc1)[C@@H](O)CC(=O)N[C@@H](CC(C)C)C(=O)N[C@@H](Cc1ccccc1)C(N)=O (Ac-HPFH[Ahppa(3S,4S)]LF-NH2)",0.15 µM
13,CC(=O)N[C@@H](Cc1cnc[nH]1)C(=O)N1CCC[C@H]1C(=O)N[C@@H](Cc1ccccc1)C(=O)N[C@@H](Cc1cnc[nH]1)C(=O)N[C@@H](CC(C)C)[C@@H](O)CC(=O)N[C@@H](CC(C)C)C(=O)N[C@H](C(N)=O)C(C)C (Ac-HPFH[Sta]LV-NH2),0.27 µM
14,CC(=O)N[C@@H](Cc1c[nH]cn1)C(=O)N1CCC[C@H]1C(=O)N[C@@H](Cc1ccccc1)C(=O)N[C@@H](Cc1c[nH]cn1)C(=O)N[C@@H](CC(C)C)[C@@H](O)CC(=O)N[C@@H](CC(C)C)C(=O)N[C@@H](CC1CCCCC1)C(N)=O (Ac-HPFH[Sta]L[Cha]-NH2),0.16 µM
15,CC(=O)N[C@@H](Cc1c[nH]cn1)C(=O)N1CCC[C@H]1C(=O)N[C@@H](Cc1ccccc1)C(=O)N[C@@H](Cc1c[nH]cn1)C(=O)N[C@@H](CC(C)C)[C@@H](O)CC(=O)N[C@H](C(=O)N[C@@H](Cc1ccccc1)C(N)=O)C(C)C (Ac-HPFH[Sta]VF-NH2),2.8 µM
16,CC(=O)N[C@@H](Cc1c[nH]cn1)C(=O)N1CCC[C@H]1C(=O)N[C@@H](Cc1ccccc1)C(=O)N[C@@H](Cc1c[nH]cn1)C(=O)N[C@@H](CC(C)C)[C@@H](O)CC(=O)N[C@@H](CC1CCCCC1)C(=O)N[C@@H](Cc1ccccc1)C(N)=O (Ac-HPFH[Sta][Cha]F-NH2),2.7 µM
17,CC(=O)N[C@@H](Cc1cnc[nH]1)C(=O)N1CCC[C@H]1C(=O)N[C@@H](Cc1ccccc1)C(=O)N[C@@H](Cc1cnc[nH]1)C(=O)N[C@@H](CC(C)C)[C@@H](O)CC(=O)N[C@H](C(=O)N[C@@H](Cc1ccccc1)C(N)=O)C(C)(C)C (Ac-HPFH[Sta][Tle]F-NH2),1.9 µM
18,"CC[C@H](C)[C@H](NC(=O)[C@H](Cc1ccccc1)NC(=O)[C@@H]1CCCN1C(=O)[C@H](Cc1cnc[nH]1)NC(C)=O)C(=O)N[C@@H](Cc1ccccc1)[C@@H](O)CC(=O)N[C@@H](CC(C)C)C(=O)N[C@@H](Cc1ccccc1)C(N)=O (Ac-HPFI[Ahppa(3S,4S)]LF-NH2)",1.27 µM
19,CC(=O)N[C@@H](Cc1cnc[nH]1)C(=O)N1CCC[C@H]1C(=O)N[C@@H](Cc1ccccc1)C(=O)N[C@H](C(=O)N[C@@H](CC(C)C)[C@@H](O)CC(=O)N[C@@H](CC(C)C)C(=O)N[C@@H](Cc1ccccc1)C(N)=O)C1CCCCC1 (Ac-HPF[Chg][Sta]LF-NH2),2.5 µM
20,CC(=O)N[C@@H](Cc1c[nH]cn1)C(=O)N1CCC[C@H]1C(=O)N[C@@H](Cc1ccccc1)C(=O)N[C@H](C(=O)N[C@@H](CC(C)C)[C@@H](O)CC(=O)N[C@@H](CC(C)C)C(=O)N[C@@H](Cc1ccccc1)C(N)=O)C(C)(C)C (Ac-HPF[Tle][Sta]LF-NH2),0.4 µM
21,CC(=O)N[C@@H](Cc1cnc[nH]1)C(=O)N1CCC[C@H]1C(=O)N[C@@H](Cc1c[nH]c2ccccc12)C(=O)N[C@@H](Cc1cnc[nH]1)C(=O)N[C@@H](CC(C)C)[C@@H](O)CC(=O)N[C@@H](CC(C)C)C(=O)N[C@@H](Cc1ccccc1)C(N)=O (Ac-HPWH[Sta]LF-NH2),0.24 µM
22,CC(=O)N[C@@H](Cc1c[nH]cn1)C(=O)N1CCC[C@H]1C(=O)N[C@@H](Cc1cccc2ccccc12)C(=O)N[C@@H](Cc1c[nH]cn1)C(=O)N[C@@H](CC(C)C)[C@@H](O)CC(=O)N[C@@H](CC(C)C)C(=O)N[C@@H](Cc1ccccc1)C(N)=O (Ac-HP[1Nal]H[Sta]LF-NH2),0.22 µM
23,CC(=O)N[C@@H](Cc1cnc[nH]1)C(=O)N1CCC[C@H]1C(=O)N[C@@H](CC1CCCCC1)C(=O)N[C@@H](Cc1cnc[nH]1)C(=O)N[C@@H](CC(C)C)[C@@H](O)CC(=O)N[C@@H](CC(C)C)C(=O)N[C@@H](Cc1ccccc1)C(N)=O (Ac-HP[Cha]H[Sta]LF-NH2),0.65 µM
24,COc1ccc(C[C@H](NC(C)=O)C(=O)N2CCC[C@H]2C(=O)N[C@@H](Cc2ccccc2)C(=O)N[C@H](C(=O)N[C@@H](CC(C)C)[C@@H](O)CC(=O)N[C@@H](CC(C)C)C(=O)N[C@@H](Cc2ccccc2)C(N)=O)C(C)C)cc1 (Ac-Y(Me)PFV[Sta]LF-NH2),0.034 µM
25,CC(=O)N[C@@H](Cc1cccc2ccccc12)C(=O)N1CCC[C@H]1C(=O)N[C@@H](Cc1ccccc1)C(=O)N[C@H](C(=O)N[C@@H](CC(C)C)[C@@H](O)CC(=O)N[C@@H](CC(C)C)C(=O)N[C@@H](Cc1ccccc1)C(N)=O)C(C)C (Ac-[1Nal]PFV[Sta]LF-NH2),0.05 µM
26,CC(=O)N[C@H](C(=O)N1CCC[C@H]1C(=O)N[C@@H](Cc1ccccc1)C(=O)N[C@H](C(=O)N[C@@H](CC(C)C)[C@@H](O)CC(=O)N[C@@H](CC(C)C)C(=O)N[C@@H](Cc1ccccc1)C(N)=O)C(C)C)C1CCCCC1 (Ac-[Chg]PFV[Sta]LF-NH2),0.28 µM
27,CC[C@H](C)[C@H](NC(=O)C[C@H](O)[C@H](CC1CCCCC1)NC(=O)[C@H](Cc1c[nH]cn1)NC(=O)[C@H](Cc1ccccc1)NC(=O)[C@@H]1CCCN1C(=O)[C@H](Cc1c[nH]cn1)NC(=O)[C@@H]1CCCN1)C(=O)N[C@@H](Cc1ccccc1)C(N)=O (H-PHPFH[ACHPA]IF-NH2),0.065 µM
28,"CC[C@H](C)[C@H](NC(=O)C[C@H](O)[C@H](Cc1ccccc1)NC(=O)[C@H](Cc1c[nH]cn1)NC(=O)[C@H](Cc1ccccc1)NC(=O)[C@@H]1CCCN1C(=O)[C@H](Cc1c[nH]cn1)NC(=O)[C@@H]1CCCN1)C(=O)N[C@@H](Cc1ccccc1)C(N)=O (H-PHPFH[Ahppa(3S,4S)]IF-NH2)",0.37 µM
29,"CC(C)[C@H](NC(=O)C[C@H](O)[C@H](Cc1ccccc1)NC(=O)[C@H](Cc1c[nH]cn1)NC(=O)[C@H](Cc1ccccc1)NC(=O)[C@@H]1CCCN1C(=O)[C@H](Cc1c[nH]cn1)NC(=O)[C@@H]1CCCN1)C(=O)N[C@@H](Cc1ccc(O)cc1)C(=O)N[C@@H](CCCCN)C(N)=O (H-PHPFH[Ahppa(3S,4S)]VYK-NH2)",1.3 µM
30,CC[C@H](C)[C@H](NC(=O)C[C@H](O)[C@H](CC(C)C)NC(=O)[C@H](Cc1c[nH]cn1)NC(=O)[C@H](Cc1ccccc1)NC(=O)[C@@H]1CCCN1C(=O)[C@H](Cc1c[nH]cn1)NC(=O)[C@@H]1CCCN1)C(=O)N[C@@H](Cc1ccccc1)C(N)=O (H-PHPFH[Sta]IF-NH2),10 µM
